PolyA inh – blocks polyadenylation in yeast reporter cells | 300,000 compounds, 0.02% hits | activity score, % at 12 µM | S. cerevisiae SKY197-pL101 polyadenylation reporter, beta-gal luminescence; efflux-impaired pdr1/pdr3 knockout yeast; score 100 = 6 SD above DMSO;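 active = lowest replicate activity score at least 50, where 100 means six control SD above control mean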;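 note: yeast exposed to compound for 9 h at 30 °C; higher score means more reporter readthrough which indicates perturbed polyadenylation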
SUMO Mot1 rescue – blocks SUMOylation pathway, rescuing yeast Mot1-301 growth; S. cerevisiae Mot1-301 growth rescue, ATP luminescence, 38.5C; percent above DMSO median, 100 means doubled; growth rescue, % at 18.8 µM; 320,000 compounds, 1% hits; AID 2716;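 active = every valid replicate shows activation above 250% relative to neutral control wells; inactive = the rest, any valid replicate at or below 250%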;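 note: OY570 slx delta 5 strain wells were the positive control but not used for scaling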
IMP-1 inh – blocks Pseudomonas aeruginosa IMP-1 metallo-beta-lactamase | inhibition, % at 5.6 µM | purified IMP-1, nitrocefin hydrolysis, epi-absorbance fluorescence | 290,000 compounds, 0.45% hits;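 active = inhibition above the mean plus 3 SD of all compounds in the same screening run, cut at about 4.5% in these data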;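 note: 0% = IMP-1 with DMSO and 100% = DMSO wells lacking enzyme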
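Material – recombinant IMP-1 enzyme, purified · Amount – IMP-1 0.2 nM before substrate addition · Medium – HEPES buffer pH 7.1 with ZnSO4 and Brij 35 · Timing – 25 °C, 15 min preincubation, 25 min reaction · Measured by – plate fluorescence quenching by hydrolysis product, ex 480/em 530 nm · Read-out – percent enzyme inhibition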
NLRP3 yeast inh – NALP3 inhibition in yeast. 330,000 compounds, 0.39% hits. inhibition, % at 10 µM. AID 2825. Yeast reconstituted NLRP3/ASC/caspase-1, beta-gal luminescence, 24 h;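 active = inhibition of 50% or more; inactive = inhibition below 50%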;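 note: plate controls were induced DMSO wells for no effect and uninduced yeast grown without galactose for full effect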
NALP1 yeast inh – blocks the NALP1 inflammasome reconstituted in yeast. S. cerevisiae NALP1/ASC/caspase-1 growth, X-gal OD620, 72 h. inhibition, % at 10 µM. 280,000 compounds, 0.61% hits. AID 2071; in the data active = inhibition mostly above about 24%, no sharp cut-off; inactive = mostly below about 32%
VIM-2 inh – inhibitors of Pseudomonas aeruginosa VIM-2 metallo-beta-lactamase | purified VIM-2, nitrocefin hydrolysis, epi-absorbance fluorescence | inhibition, % at 5.6 µM | 290,000 compounds, 0.89% hits | AID 1527;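 active = inhibition above the mean of all tested compounds plus 3 SD, cutoff set per screening run, cut at about 7.5% in these data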;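 note: red hydrolysis product quenches plate fluorescence so inhibitors raise well fluorescence; 0% = enzyme with DMSO and 100% = DMSO without enzyme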
* = called active by the depositor; . = no result shown. Shown are actives, neighbours in structure and some others; about 2.9% of the full set was active somewhere.

SMILES	PolyA inh	SUMO Mot1 rescue	IMP-1 inh	NLRP3 yeast inh	NALP1 yeast inh	VIM-2 inh
Cc1ccc(NC(=O)CSc2nc3ccccc3nc2N2CCOCC2)cc1	13	10	-1	22	9	-3
CNc1ccc(/C=C2\COc3ccccc3C2=O)cc1[N+](=O)[O-]	-13	-5	-2	35	3	-3
O=c1ccc(N=Nc2ccccc2)ccc1O	-17	12	-5	.	14	-1
COC(=O)c1c(C)[nH]c(C(=O)C(C)OC(=O)C2CC2)c1C (stereo not drawn)	.	15	.	8	.	.
Cc1ccc(N/C(CSC(N)=O)=N/S(=O)(=O)c2ccccc2)cc1	20	11	4.8*	-4	-21	-1
Cc1ccccc1C(=O)NNC(=O)C1CCN(C(=O)Nc2ccccc2)CC1	10	342*	.	4	.	.
CCc1ccccc1N1C(=O)C(Cl)=C(N2CCOCC2)C1=O	5	-9	0	11	14	-1
O=C(Nc1cccc(S(=O)(=O)NC2=NCCC2)c1)c1ccccc1OC(F)F	9	-2	.	9	.	.
c1ccc(-c2nnc(OCC3CCCO3)c3ccccc23)cc1 (stereo not drawn)	-14	5	-1	-10	13	-1
O=S(=O)(Nc1ccccc1F)c1cccc(NC(=S)NCCN2CCOCC2)c1	.	36	.	-3	.	.
COc1ccc(OC)c2c(C)c(C)[nH]c12	-1	4	0	13	1	8.2*
Cc1cc(C)cc(N2C(=O)C3C4C=CC(C4)C3C2=O)c1 (stereo not drawn)	-3	5	1	3	38*	2
CCCCN(C)CCNC(=O)c1cc2c(=O)[nH]c3ccccc3c2n1C	-5	2	-3	7	-6	8.6*
O=C(c1cc(-c2ccc(Cl)cc2Cl)on1)N1CCCC1	-16	-1	-4	39	1	-1
N#CCC(=O)N/N=C/c1cn(Cc2cccc3ccccc23)c2ccccc12	-21	-2	-1	-4	41*	3
COc1cccc(C(=O)NC2CC3CCCC(C2)N3CC(=O)Nc2ccccc2)c1 (stereo not drawn)	0	-11	28*	-6	9	-1
CCOC(=O)Cc1nnc(NC(=O)CSc2ccc(C)cc2)s1	2	0	-2	-7	3	0
NC1=NC(c2cn(-c3ccccc3)nc2-c2cccs2)n2c(nc3ccccc32)N1 (stereo not drawn)	4	-8	4.9*	1	5	-1
COc1ccccc1-n1c(SCC(N)=O)nc2sc3c(c2c1=O)CCC3	-15	4	-3	-6	5	-2
O=C(Nc1ccccn1)NC1CCCCC1	10	-7	4.7*	8	4	1
COc1ccc(O)c(/C=N/NC(=O)c2cc(=O)[nH]c3ccccc23)c1	20	2	-3	1	45*	-4
CCOc1ccc(-n2c(C)nc3cc(C(=O)NCCN4CCOCC4)ccc32)cc1	4	-18	-3	-5	-140	-2
C=CCn1c(=N)c(C(=O)NCCCOC)cc2c(=O)n3cc(C)ccc3nc21	12	-1	-5	11	12	11*
CCOc1ccccc1NC(=O)CCNS(=O)(=O)c1ccccc1	4	-11	7.3*	-8	.	0
COc1ccccc1N1CCN(C(=O)CCN2C(=O)c3cccc4cccc(c34)C2=O)CC1	-17	6	-2	4	45*	-2
OC(c1ccccc1)(c1ccccc1)c1ncc[nH]1	15	-11	.	1	.	.
CCOc1nc(Nc2ccc(OC)c(Cl)c2)nc(OCC)n1	-19	3	-4	20	0	10*
O=C(COc1ccc2c(-c3ccccc3)cc(=O)oc2c1)NCCCn1ccnc1	-13	-11	0	12	-2	3
Cn1cc(C2=C(c3ccc(Cl)cc3Cl)C(=O)NC2=O)c2ccccc21	4	-4	4.9*	17	-7	3
COc1cc(OC)cc(N2C(=O)CC(N3CCC(C(=O)N4CCCCC4)CC3)C2=O)c1 (stereo not drawn)	-9	298*	1	17	17	1
